Results published in ChEMBL document CHEMBL1153932, “Hybrid alpha-bromoacryloylamido chalcones. Design, synthesis and biological evaluation” (Bioorg Med Chem Lett, 2009).

Tests used:
L1210 = test: Antiproliferative activity against mouse L1210 cells after 48 hrs by Coulter counting analysis; type: functional, cell-based; settings: L1210, 48 h
FM3A = test: Antiproliferative activity against mouse FM3A cells after 48 hrs by Coulter counting analysis; type: functional, cell-based
MOLT-4 = test: Antiproliferative activity against human MOLT4 cells after 48 hrs by Coulter counting analysis; type: functional, cell-based; settings: MOLT-4, 48 h
CCRF-CEM = test: Antiproliferative activity against human CEM cells after 48 hrs by Coulter counting analysis; type: cell-based
HeLa = test: Antiproliferative activity against human HeLa cells after 48 hrs by Coulter counting analysis; type: functional, cell-based
[1] = Inhibition of bovine brain tubulin polymerization; set-up: species or system Bos taurus
K562 [2] = test: Antiproliferative activity against human K562 cells after 48 hrs by Coulter counting analysis; type: functional, cell-based; settings: K562, 48 h
K562 [3] = test: Cell cycle arrest in human K562 cells assessed as accumulation at subG1 phase at IC75 after 72 hrs using propidium iodide staining by flow cytometry; type: functional
Procedure, shortened: (§1)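 K562 cells were cultured 72 h with or without compound, then stained with propidium iodide and analysed by flow cytometry. The proportions of cells in sub-G1, G0–G1, S and G2-M were read from DNA histograms and compared with untreated controls.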

K562 [4] = test: Cell cycle arrest in human K562 cells assessed as accumulation at G0-G1 phase at IC75 after 72 hrs using propidium iodide staining by flow cytometry; type: functional; procedure, shortened: as §1
K562 [5] = test: Cell cycle arrest in human K562 cells assessed as accumulation at S phase at IC75 after 72 hrs using propidium iodide staining by flow cytometry; type: functional; procedure, shortened: as §1
K562 [6] = test: Cell cycle arrest in human K562 cells assessed as accumulation at G2-M phase at IC75 after 72 hrs using propidium iodide staining by flow cytometry; type: functional; procedure, shortened: as §1
[7] = Solubility of the compound; type: physicochemical
Bos taurus = organism: Bos taurus; test: Displacement of [3H]colchicine from bovine brain tubulin at 50 uM

SMILES | IC50 (L1210) | IC50 (MOLT-4) | IC50 (CCRF-CEM) | IC50 (HeLa) | IC50 [1] | solubility [7] | inhibition (Bos taurus) | IC50 (FM3A) | IC75 (K562 [2]) | Activity (K562 [3]) | Activity (K562 [4]) | Activity (K562 [5]) | Activity (K562 [6])
COc1cc(C(=O)/C=C/c2ccc(N)cc2)cc(OC)c1OC | 14 µM | 1.5 µM | 2.5 µM | 1.9 µM |  |  |  | 36 µM |  |  |  |  | 
COc1cccc(C(=O)/C=C/c2ccc(N)cc2)c1 | 38 µM | 20 µM | 26 µM | 33 µM |  |  |  | 43 µM |  |  |  |  | 
Nc1ccc(/C=C/C(=O)c2cccc3ccccc23)cc1 | 32 µM | 12 µM | 22 µM | 18 µM |  |  |  | 41 µM |  |  |  |  | 
COc1ccc(/C=C/C(=O)c2ccc(N)cc2)cc1 | 18 µM | 8.6 µM | 14 µM | 8.7 µM |  |  |  | 35 µM |  |  |  |  | 
C=C(Br)C(=O)Nc1ccc(/C=C/C(=O)c2cc(OC)c(OC)c(OC)c2)cc1 | 0.91 µM | 0.85 µM | 1.1 µM | 1.1 µM |  |  |  | 0.95 µM |  |  |  |  | 
COc1cc(/C=C/C(=O)c2ccc(N)cc2)cc(OC)c1 | 6 µM | 7.5 µM | 5.7 µM | 7.9 µM |  |  |  | 12 µM |  |  |  |  | 
C=C(Br)C(=O)Nc1ccc(/C=C/C(=O)c2ccc(OC)cc2)cc1 | 0.98 µM | 1.3 µM | 1.4 µM | 1.4 µM |  |  |  | 1.2 µM |  |  |  |  | 
C=C(Br)C(=O)Nc1ccc(/C=C/C(=O)c2ccccc2)cc1 | 5 µM | 3.1 µM | 4 µM | 3.9 µM |  |  |  | 3.9 µM |  |  |  |  | 
C=C(Br)C(=O)Nc1ccc(C(=O)/C=C/c2ccccc2)cc1 | 0.88 µM | 0.5 µM | 1.5 µM | 0.96 µM | > 40 µM | Insoluble |  | 0.69 µM | 2.77 µM | 47.6% | 23% | 16.4% | 13%
C=C(Br)C(=O)O | > 120 µM |  |  |  |  |  |  |  |  |  |  |  | 
C=C(Br)C(=O)Nc1ccc(C(=O)/C=C/c2ccc(OC)c(OC)c2)cc1 | 1.3 µM | 1.8 µM | 1.6 µM | 0.77 µM |  |  |  | 1.2 µM |  |  |  |  | 
COc1ccc(C(=O)/C=C/c2ccc(N)cc2)cc1 | 160 µM | 19 µM | 37 µM | 98 µM |  |  |  | 282 µM |  |  |  |  | 
C=C(Br)C(=O)Nc1ccc(/C=C/C(=O)c2ccc(F)cc2)cc1 | 1.6 µM | 0.66 µM | 1.1 µM | 1.4 µM |  |  |  | 1.2 µM |  |  |  |  | 
Nc1ccc(/C=C/C(=O)c2ccc(Br)cc2)cc1 | 90 µM | 10 µM | 14 µM | 49 µM |  |  |  | 120 µM |  |  |  |  | 
C=C(Br)C(=O)Nc1ccc(C(=O)/C=C/c2ccccc2OC)cc1 | 1.7 µM | 0.24 µM | 0.58 µM | 1.3 µM | 8.3 µM | Insoluble | 37% | 0.37 µM | 2.94 µM | 83.4% | 6.4% | 6.3% | 3.9%
COc1cc(/C=C/C(=O)c2ccc(N)cc2)cc(OC)c1OC | 7.8 µM | 5.6 µM | 2.3 µM | 6.9 µM |  |  |  | 8.8 µM |  |  |  |  | 
Nc1ccc(/C=C/C(=O)c2cccs2)cc1 | 87 µM | 13 µM | 27 µM | 15 µM |  |  |  | 123 µM |  |  |  |  | 
C=C(Br)C(=O)Nc1ccc(/C=C/C(=O)c2ccc(Cl)c(Cl)c2)cc1 | 2.1 µM | 1.8 µM | 1.7 µM | 3.2 µM |  |  |  | 3.2 µM |  |  |  |  | 
C=C(Br)C(=O)Nc1ccc(/C=C/C(=O)c2cccc(OC)c2)cc1 | 2.1 µM | 0.85 µM | 2.3 µM | 0.7 µM |  |  |  | 2.7 µM |  |  |  |  | 
COc1ccc(/C=C/C(=O)c2ccc(N)cc2)c(OC)c1 | 34 µM | 20 µM | 18 µM | 22 µM |  |  |  | 43 µM |  |  |  |  | 
Nc1ccc(/C=C/C(=O)c2ccccc2)cc1 | 88 µM | 10 µM | 34 µM | 36 µM |  |  |  | 146 µM |  |  |  |  | 
C=C(Br)C(=O)Nc1ccc(/C=C/C(=O)c2cccc3ccccc23)cc1 | 1.1 µM | 2.1 µM | 3.1 µM | 2 µM |  |  |  | 2.4 µM |  |  |  |  | 
C=C(Br)C(=O)Nc1ccc(C(=O)/C=C/c2cc(OC)c(OC)c(OC)c2)cc1 | 1.5 µM | 0.28 µM | 0.33 µM | 0.42 µM |  |  |  | 1.8 µM |  |  |  |  | 
Nc1ccc(/C=C/C(=O)c2ccc(Cl)c(Cl)c2)cc1 | 26 µM | 13 µM | 15 µM | 31 µM |  |  |  | 33 µM |  |  |  |  | 
C=C(Br)C(=O)Nc1ccc(C(=O)/C=C/c2ccc(OC)cc2)cc1 | 0.9 µM | 0.61 µM | 1.1 µM | 0.31 µM | > 40 µM | Insoluble |  | 1 µM | 1.14 µM | 68.2% | 11% | 11.6% | 9.2%
COc1ccc(/C=C/C(=O)c2ccc(N)cc2)cc1OC | 25 µM | 8.6 µM | 9.3 µM | 7.8 µM |  |  |  | 35 µM |  |  |  |  | 
Cc1ccc(C(=O)/C=C/c2ccc(N)cc2)cc1 | 49 µM | 12 µM | 31 µM | 40 µM |  |  |  | 107 µM |  |  |  |  | 
C=C(Br)C(=O)Nc1ccc(C(=O)/C=C/c2cc(OC)cc(OC)c2)cc1 | 2.7 µM | 1.5 µM | 2.2 µM | 1.7 µM |  |  |  | 2 µM |  |  |  |  | 

Continued by falling IC50 (L1210), values first:

IC50 (L1210) | IC50 (MOLT-4) | IC50 (CCRF-CEM) | IC50 (HeLa) | IC50 [1] | solubility [7] | inhibition (Bos taurus) | SMILES | IC50 (FM3A) | IC75 (K562 [2]) | Activity (K562 [3]) | Activity (K562 [4]) | Activity (K562 [5]) | Activity (K562 [6])
123 µM | 12 µM | 39 µM | 40 µM |  |  |  | Nc1ccc(/C=C/C(=O)c2ccc(F)cc2)cc1 | 185 µM |  |  |  |  | 
111 µM | 7.8 µM | 21 µM | 43 µM |  |  |  | Nc1ccc(/C=C/C(=O)c2ccc(Cl)cc2)cc1 | 178 µM |  |  |  |  | 
67 µM | 9.9 µM | 20 µM | 28 µM |  |  |  | CN(C)c1ccc(/C=C/C(=O)c2ccc(N)cc2)cc1 | 96 µM |  |  |  |  | 
50 µM | 7.5 µM | 16 µM | 58 µM |  |  |  | Nc1ccc(/C=C/C(=O)c2ccc(I)cc2)cc1 | 110 µM |  |  |  |  | 
25 µM | 10 µM | 9.7 µM | 8.2 µM |  |  |  | COc1ccc(/C=C/C(=O)c2ccc(N)cc2)c(OC)c1OC | 29 µM |  |  |  |  | 
22 µM | 21 µM | 23 µM | 19 µM |  |  |  | COc1cccc(/C=C/C(=O)c2ccc(N)cc2)c1 | 45 µM |  |  |  |  | 
21 µM | 11 µM | 15 µM | 41 µM |  |  |  | CCOc1ccc(C(=O)/C=C/c2ccc(N)cc2)cc1 | 55 µM |  |  |  |  | 
14 µM | 7.9 µM | 8.5 µM | 7.7 µM |  |  |  | Nc1ccc(C(=O)/C=C/c2ccccc2)cc1 | 34 µM |  |  |  |  | 
3.4 µM | 2.8 µM | 4 µM | 7.7 µM |  |  |  | C=C(Br)C(=O)Nc1ccc(/C=C/C(=O)c2ccc(I)cc2)cc1 | 8.3 µM |  |  |  |  | 
1.9 µM | 1.7 µM | 1.8 µM | 2.1 µM |  |  |  | C=C(Br)C(=O)Nc1ccc(/C=C/C(=O)c2ccc(C)cc2)cc1 | 2.1 µM |  |  |  |  | 
1.1 µM | 1.1 µM | 1.8 µM | 0.5 µM |  |  |  | C=C(Br)C(=O)Nc1ccc(C(=O)/C=C/c2cccc(OC)c2)cc1 | 1.8 µM |  |  |  |  | 
1.1 µM | 0.81 µM | 0.95 µM | 1.6 µM |  |  |  | C=C(Br)C(=O)Nc1ccc(/C=C/C(=O)c2ccc(Cl)cc2)cc1 | 1.3 µM |  |  |  |  | 
1.1 µM | 0.49 µM | 0.71 µM | 0.38 µM | > 40 µM | Insoluble |  | C=C(Br)C(=O)Nc1ccc(C(=O)/C=C/c2cccc(OC)c2OC)cc1 | 0.55 µM | 0.64 µM | 48.4% | 22.3% | 15.2% | 14.1%
0.62 µM | 0.68 µM | 0.99 µM | 1 µM | > 40 µM | Insoluble |  | C=C(Br)C(=O)Nc1ccc(/C=C/C(=O)c2ccc(Br)cc2)cc1 | 1.1 µM | 0.84 µM | 20.4% | 35.9% | 27.5% | 16.2%
0.52 µM | 1.5 µM | 1.1 µM | 1.1 µM |  |  |  | C=C(Br)C(=O)Nc1ccc(C(=O)/C=C/c2ccc(OC)cc2OC)cc1 | 1.2 µM |  |  |  |  | 
0.25 µM | 0.55 µM | 0.73 µM | 0.34 µM | > 40 µM | Insoluble |  | C=C(Br)C(=O)Nc1ccc(/C=C/C(=O)c2cccs2)cc1 | 0.52 µM | 0.82 µM | 42.8% | 17% | 23.2% | 17%
